Results as given in ChEMBL document CHEMBL3352209, “Chroman-4-one- and chromone-based sirtuin 2 inhibitors with antiproliferative properties in cancer cells” (J Med Chem, 2014).
Blank lines part the entries; values can stand above or below the compound they belong to. Active and inactive are the calls of the source. The rule behind the calls is not given here.

Legend:
[1] = target: T1, NAD-dependent protein deacetylase sirtuin-2 (Homo sapiens) (UniProt Q8IXJ6); assay: Inhibition of recombinant GST-tagged sirtuin-2 (unknown origin) using KI179 as substrate at 200 uM after 1 hr by fluorescence assay
T1 sequence (whole entry): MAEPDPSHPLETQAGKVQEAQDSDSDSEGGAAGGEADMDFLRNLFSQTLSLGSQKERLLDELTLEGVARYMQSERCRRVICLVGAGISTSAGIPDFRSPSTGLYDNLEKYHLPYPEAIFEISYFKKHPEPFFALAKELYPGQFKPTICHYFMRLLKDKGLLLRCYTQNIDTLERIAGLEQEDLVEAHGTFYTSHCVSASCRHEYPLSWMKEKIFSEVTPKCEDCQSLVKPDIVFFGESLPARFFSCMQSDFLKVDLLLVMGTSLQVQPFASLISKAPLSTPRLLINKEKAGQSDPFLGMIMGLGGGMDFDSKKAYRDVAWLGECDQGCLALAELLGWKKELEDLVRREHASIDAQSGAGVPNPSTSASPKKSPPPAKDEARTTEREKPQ
In short: (§1)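 Recombinant GST-SIRT2 with Fluor de Lys KI179 acetyl-peptide at 0.7 Km (Km 198 μM) and NAD+ at 0.9 Km in HDAC buffer with 1 mg/mL BSA. Compound in DMSO (5% v/v) preincubated 5 min at room temperature, enzyme added, 1 h at 37 °C; developer plus 2 mM nicotinamide 45 min at 37 °C; fluorescence ex 370/em 460 nm. Single-point inhibition at 200 μM, n = 3; IC50 with 95% CI where inhibition >80%.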

[2] = target: T1, NAD-dependent protein deacetylase sirtuin-2 (Homo sapiens); assay: Inhibition of sirtuin-2 (unknown origin) by SIRTainty assay in presence of NAD+; settings: concentration not given here
In short: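 SIRT2 run in the SIRTainty kit, which uses nicotinamidase to detect nicotinamide released from NAD+, with and without NAD+. Fluorescence ex 405/em 460 nm, given as percent inhibition of the NAD+-dependent signal.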

MCF7 [3] = assay: Antiproliferative activity against human MCF7 cells at 1 to 100 uM after 72 hrs by sulforhodamine B assay; format: functional, cell-based
In short: (§2)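 A549 and MCF-7 cells (DMEM, 10% FCS, penicillin/streptomycin, 37 °C, 5% CO2) seeded 3000 cells/well 24 h before dosing; 0–100 μM compound or 0.5% DMSO vehicle for 48 h (A549) or 72 h (MCF-7). Growth read by sulforhodamine B staining; mean ± SEM of two to three independent experiments; ANOVA with Tukey test.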

MCF7 [4] = assay: Cell cycle arrest in human MCF7 cells assessed as accumulation at G1/G0 phase at 50 uM after 18 hrs by propidium iodide staining-based flow cytometry; format: functional
In short: (§3)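 A549 or MCF-7 cells seeded 0.6 × 10⁶/well 6 h before exposure to compound or 0.5% DMSO vehicle for 18 h. DNA content measured by propidium iodide staining and flow cytometry, giving percent of cells in G1/G0, S and G2/M; mean ± SEM of two to four independent experiments; one-way ANOVA with Tukey test.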

A549 [5] = assay: Antiproliferative activity against human A549 cells at 10 uM after 48 hrs by sulforhodamine B assay; format: functional, cell-based
MCF7 [6] = assay: Antiproliferative activity against human MCF7 cells at >=50 uM after 48 hrs by sulforhodamine B assay; format: functional, cell-based
[7] = target: T1, NAD-dependent protein deacetylase sirtuin-2 (Homo sapiens); assay: Inhibition of SIRT2 in human MCF7 cells assessed as alpha-tubulin acetylation after 6 to 18 hrs by Western blotting analysis; format: cell-based
In short: (§4)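 MCF-7 cells seeded 10⁵/well, dosed 24 h later with compound plus 40 nM Trichostatin A, or 0.5% DMSO, for 6 or 18 h. Lysates separated by SDS-PAGE and blotted with acetylated α-tubulin and total α-tubulin mouse monoclonals, HRP anti-mouse and ECL detection; mean ± SEM of three independent experiments.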

MCF7 [8] = assay: Cytotoxicity against human MCF7 cells at 100 uM after 18 hrs; format: cell-based; settings: mcf7, 18 h
[9] = target: T2, NAD-dependent protein deacetylase sirtuin-2 (Homo sapiens, UniProt Q8IXJ6); assay: Inhibition of recombinant GST-tagged sirtuin-2 (unknown origin) using KI179 as substrate after 1 hr by fluorescence assay; in short: as §1
T2 sequence (Q8IXJ6 whole entry): T1 sequence (whole entry)

A549 [10] = assay: Cell cycle arrest in human A549 cells assessed as accumulation at G1/G0 phase at 50 uM after 18 hrs by propidium iodide staining-based flow cytometry; format: functional; in short: as §3
A549 [11] = assay: Antiproliferative activity against human A549 cells at 1 to 100 uM after 48 hrs by sulforhodamine B assay; format: functional, cell-based; in short: as §2
MCF7 [12] = assay: Antiproliferative activity against human MCF7 cells at 10 uM after 72 hrs by sulforhodamine B assay
[13] = target: T1, NAD-dependent protein deacetylase sirtuin-2 (Homo sapiens); settings: MCF7, 25 to 100 uM
A549 [14] = assay: Antiproliferative activity against human A549 cells at >=50 uM after 48 hrs by sulforhodamine B assay; format: functional, cell-based
MCF7 [15] = assay: Induction of apoptosis in human MCF7 cells at 50 uM after 18 hrs by propidium iodide staining-based flow cytometry; format: functional, cell-based
A549 [16] = assay: Induction of apoptosis in human A549 cells at 50 uM after 18 hrs by propidium iodide staining-based flow cytometry; format: functional, cell-based
A549 [17] = assay: Induction of apoptosis in human A549 cells at 100 uM after 18 hrs by propidium iodide staining-based flow cytometry; format: functional, cell-based
MCF7 [18] = assay: Induction of apoptosis in human MCF7 cells at 100 uM after 18 hrs by propidium iodide staining-based flow cytometry; format: functional, cell-based
A549 [19] = assay: Cell cycle arrest in human A549 cells assessed as reduction in G2 phase at 100 uM after 18 hrs by propidium iodide staining-based flow cytometry; format: functional; in short: as §3
A549 [20] = assay: Cell cycle arrest in human A549 cells assessed as accumulation at G1/G0 phase at 100 uM after 18 hrs by propidium iodide staining-based flow cytometry; format: functional; in short: as §3
MCF7 [21] = assay: Cell cycle arrest in human MCF7 cells assessed as accumulation at G1/G0 phase at 100 uM after 18 hrs by propidium iodide staining-based flow cytometry; format: functional; in short: as §3
[22] = target: T1, NAD-dependent protein deacetylase sirtuin-2 (Homo sapiens); assay: Inhibition of SIRT2 in human MCF7 cells assessed as alpha-tubulin acetylation at 50 to 100 uM after 18 hrs by Western blotting analysis; format: cell-based; in short: as §4

Compound: O=C1CC(CCc2ccc3ncccc3c2)Oc2c(Br)cc(Cl)cc21 (stereo unspecified)
inhibition [1]: 56%

Compound: CNC(=O)CCC1CC(=O)c2cc(Cl)cc(Br)c2O1 (stereo unspecified)
inhibition [1]: 0.2%

Compound: O=C1CC(CCCCCO)Oc2c(Br)cc(Cl)cc21 (stereo unspecified)
inhibition [1]: 67%

Compound: O=C1CC(CCCN2CCOCC2)Oc2c(Br)cc(Cl)cc21 (stereo unspecified)
inhibition [2]: 17%

Compound: COCCOCC1CC(=O)c2cc(Cl)cc(Br)c2O1 (stereo unspecified)
inhibition [1]: 33%

Compound: O=C1CC(CCCO)Oc2c(Br)cc(Cl)cc21 (stereo unspecified)
inhibition [1]: 18%

Compound: Cc1noc(CCCC2CC(=O)c3cc(Cl)cc(Br)c3O2)n1 (stereo unspecified)
inhibition [1]: 49%

Compound: O=C1CC(CCc2cccnc2)Oc2c(Br)cc(Cl)cc21 (stereo unspecified)
growth inhibition (GI) (MCF7 [3]): Active | Activity (MCF7 [4]): Active | growth inhibition (GI) (A549 [5]): Active | growth inhibition (GI) (MCF7 [6]): Active | inhibition [7]: Dose-dependent effect | Activity (MCF7 [8]): Toxic | inhibition [1]: 86% | IC50 [9]: 3.7 µM | Activity (A549 [10]): Active | growth inhibition (GI) (A549 [11]): Active | growth inhibition (GI) (MCF7 [12]): Active | inhibition [13]: Active | growth inhibition (GI) (A549 [14]): Active | Activity (MCF7 [15]): inactive | Activity (A549 [16]): inactive

Compound: Cc1noc(CCC2CC(=O)c3cc(Cl)cc(Br)c3O2)n1 (stereo unspecified)
Activity (A549 [17]): inactive | growth inhibition (GI) (MCF7 [3]): Active | Activity (MCF7 [18]): inactive | Activity (A549 [19]): Active | inhibition [7]: Dose-dependent effect | inhibition [1]: 77% | IC50 [9]: 12.2 µM | Activity (A549 [20]): Active | growth inhibition (GI) (A549 [11]): Active | Activity (MCF7 [21]): Active | inhibition [22]: Active

Compound: Nc1c(CCc2ccccc2)oc2c(Br)cc(Cl)cc2c1=O
inhibition [1]: 79%

Compound: O=C(CCCC1CC(=O)c2cc(Cl)cc(Br)c2O1)NCc1ccccc1 (stereo unspecified)
inhibition [1]: 39%

Compound: COC(=O)CCCC1CC(=O)c2cc(Cl)cc(Br)c2O1 (stereo unspecified)
inhibition [1]: 90% | IC50 [9]: 2 µM

Compound: CC(=O)Nc1c(CCc2ccccc2)oc2c(Br)cc(Cl)cc2c1=O
inhibition [1]: 81% | IC50 [9]: 28.7 µM

Compound: CNC(=O)CCCC1CC(=O)c2cc(Cl)cc(Br)c2O1 (stereo unspecified)
inhibition [1]: 39%

Compound: COC(=O)CCC1CC(=O)c2cc(Cl)cc(Br)c2O1 (stereo unspecified)
inhibition [1]: 80% | IC50 [9]: 9.6 µM

Compound: O=C1CC(CCCCO)Oc2c(Br)cc(Cl)cc21 (stereo unspecified)
inhibition [1]: 52%

Compound: CCCCCC1CC(=O)c2cc(Br)ccc2O1 (stereo unspecified)
inhibition [1]: 69%

Next, values leading:

inhibition [1]: 7.6%
Compound: O=C(O)CCCC1CC(=O)c2cc(Cl)cc(Br)c2O1 (stereo unspecified)

inhibition [1]: 53%
Compound: CN(C)C(=O)CCCC1CC(=O)c2cc(Cl)cc(Br)c2O1 (stereo unspecified)

inhibition [1]: 73%
Compound: O=C1CC(CCc2ccncc2)Oc2c(Br)cc(Cl)cc21 (stereo unspecified)

inhibition [1]: 50%
Compound: N#Cc1c(CCc2ccccc2)oc2c(Br)cc(Cl)cc2c1=O

inhibition [1]: 23%
Compound: CC(C)NC(=O)CCCC1CC(=O)c2cc(Cl)cc(Br)c2O1 (stereo unspecified)

inhibition [1]: 6.8%
Compound: O=C(O)CCC1CC(=O)c2cc(Cl)cc(Br)c2O1 (stereo unspecified)

inhibition [1]: 74%
Compound: O=C1CC(CCc2ccccn2)Oc2c(Br)cc(Cl)cc21 (stereo unspecified)

inhibition [1]: 96% | IC50 [9]: 1.8 µM
Compound: CCCCCC1CC(=O)c2cc(Br)cc(Cl)c2O1 (stereo unspecified)

inhibition [1]: 76%
Compound: N/C=C1\C(=O)c2cc(Cl)cc(Br)c2OC1CCc1ccccc1 (stereo unspecified)

inhibition [2]: 40%
Compound: O=C1CC(CCCN2CCCCC2)Oc2c(Br)cc(Cl)cc21 (stereo unspecified)

inhibition [1]: 59%
Compound: O=C1CC(CCc2ccc3[nH]c(=O)ccc3c2)Oc2c(Br)cc(Cl)cc21 (stereo unspecified)
